ChEMBL document CHEMBL5724801, “EUbOPEN Chemogenomics Library - Multiplex” (2024)
Where “and” joins values, the source holds several entries; their conditions need not be identical. Equal entries are not always repeated.

Columns and labels:
Format in all cases: toxicity, cell-based
[1] = system: U2OS; experiment: Multiplex assay against U2OS; conditions: human
In short: (§1)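 Four dyes were applied at seeding to live cells: Hoechst33342, BioTracker Green Microtubule Cytoskeleton Dye, MitoTracker Red and Annexin V Alexa Fluor 680. Imaging after compound addition used a CQ1 microscope at 37°C and 5% CO2. CellPathfinder machine-learning gating then sorted cells into Hoechst high-intensity objects or normal cells, normal cells into healthy, pyknosed or fragmented nuclei, and pyknosed cells into mitotic or apoptotic, with tubulin, mitochondrial-mass and membrane-permeability phenotypes given as per cents of healthy-nucleus cells.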

[2] = system: Fibroblast; experiment: Multiplex assay against human fibroblast; in short: as §1
[3] = system: HEK-293T; experiment: Multiplex assay against HEK293T; conditions: human; in short: as §1
[4] = 12 h, 1 µM, compound concentration 1 uM
[5] = 12 h, 10 µM, compound concentration 10 uM
[6] = 24 h, 1 µM, compound concentration 1 uM
[7] = 24 h, 10 µM, compound concentration 10 uM
[8] = 48 h, 1 µM, compound concentration 1 uM
[9] = 48 h, 10 µM, compound concentration 10 uM

## Clc1ccccc1C(c1ccccc1)(c1ccccc1)n1cccn1
[1]; [4]
  Population Apoptotic (%): 52.94% and 50%
  Population Fragmented Nuclei (%): 0.85% and 6.19%
  Population Healthy Nuclei (%): 94.3% and 76.11%
  Population Hoechst High Intensity Objects (%): 0%
  Population Membrane Permeable-Phenotype (%): 0.91% and 5.81%
  Population Mitochondria Different-Phenotype (%): 0.6% and 8.14%
  Population Mitotic Cells (%): 47.06% and 50%
  Population Normal (%): 100%
  Population Tubulin-Different-Phenotype (%): 1.51% and 2.33%
[1]; [5]
  Population Apoptotic (%): 36% and 44%
  Population Fragmented Nuclei (%): 1.64% and 4.81%
  Population Healthy Nuclei (%): 84.7% and 71.15%
  Population Hoechst High Intensity Objects (%): 0%
  Population Membrane Permeable-Phenotype (%): 2.58% and 8.11%
  Population Mitotic Cells (%): 64% and 56%
  Population Normal (%): 100%
  Population Pyknosed Nuclei (%): 13.66% and 24.04%
  Population Tubulin-Different-Phenotype (%): 4.19% and 5.41%
[1]; [6]
  Population Apoptotic (%): 37.5% and 52.38%
  Population Fragmented Nuclei (%): 0.42% and 4.86%
  Population Healthy Nuclei (%): 89.47% and 80.56%
  Population Hoechst High Intensity Objects (%): 0%
  Population Membrane Permeable-Phenotype (%): 0.71% and 2.59%
  Population Mitochondria Different-Phenotype (%): 0% and 6.9%
  Population Mitotic Cells (%): 62.5% and 47.62%
  Population Normal (%): 100%
  Population Pyknosed Nuclei (%): 10.11% and 14.58%
  Population Tubulin-Different-Phenotype (%): 0.71% and 0%
[1]; [7]
  Population Apoptotic (%): 45.33% and 34.38%
  Population Fragmented Nuclei (%): 1.25% and 0.79%
  Population Healthy Nuclei (%): 83.12% and 73.81%
  Population Hoechst High Intensity Objects (%): 0%
  Population Membrane Permeable-Phenotype (%): 0.75% and 4.3%
  Population Mitotic Cells (%): 54.67% and 65.62%
  Population Normal (%): 100%
  Population Pyknosed Nuclei (%): 15.62% and 25.4%
  Population Tubulin-Different-Phenotype (%): 2.51% and 2.15%
[1]; [8]
  Population Apoptotic (%): 43.33% and 70%
  Population Fragmented Nuclei (%): 3.58% and 1.82%
  Population Healthy Nuclei (%): 89.7% and 89.09%
  Population Hoechst High Intensity Objects (%): 0%
  Population Membrane Permeable-Phenotype (%): 0.75% and 3.57%
  Population Mitochondria Different-Phenotype (%): 0.12% and 4.08%
  Population Mitotic Cells (%): 56.67% and 30%
  Population Normal (%): 100%
  Population Pyknosed Nuclei (%): 6.72% and 9.09%
  Population Tubulin-Different-Phenotype (%): 1.25% and 2.04%
[1]; [9]
  Population Apoptotic (%): 51.65% and 41.67%
  Population Fragmented Nuclei (%): 2.12% and 0.6%
  Population Healthy Nuclei (%): 85.85% and 77.71%
  Population Hoechst High Intensity Objects (%): 0%
  Population Membrane Permeable-Phenotype (%): 1.54% and 5.43%
  Population Mitochondria Different-Phenotype (%): 1.08% and 10.08%
  Population Mitotic Cells (%): 48.35% and 58.33%
  Population Normal (%): 100%
  Population Pyknosed Nuclei (%): 12.04% and 21.69%
  Population Tubulin-Different-Phenotype (%): 3.08% and 5.43%
[2]; [4]
  Population Apoptotic (%): 14.29% and 24%
  Population Healthy Nuclei (%): 59.04% and 80.46%
  Population Hoechst High Intensity Objects (%): 0%
  Population Membrane Permeable-Phenotype (%): 4.08% and 0.71%
  Population Mitochondria Different-Phenotype (%): 5.1% and 12.14%
  Population Mitotic Cells (%): 85.71% and 76%
  Population Normal (%): 100%
  Population Pyknosed Nuclei (%): 25.3% and 14.37%
  Total Cell Count: 166 and 174
[2]; [5]
  Population Apoptotic (%): 9.84% and 23.44%
  Population Fragmented Nuclei (%): 9.09% and 6.46%
  Population Healthy Nuclei (%): 63.18% and 69.2%
  Population Hoechst High Intensity Objects (%): 0%
  Population Membrane Permeable-Phenotype (%): 9.35% and 3.85%
  Population Mitochondria Different-Phenotype (%): 14.39% and 16.48%
  Population Mitotic Cells (%): 90.16% and 76.56%
  Population Normal (%): 100%
  Population Pyknosed Nuclei (%): 27.73% and 24.33%
  Population Tubulin-Different-Phenotype (%): 30.22% and 45.6%
  Total Cell Count: 220 and 263
[2]; [6]
  Population Fragmented Nuclei (%): 12.05% and 9.29%
  Population Healthy Nuclei (%): 71.08% and 85.25%
  Population Hoechst High Intensity Objects (%): 0%
  Population Membrane Permeable-Phenotype (%): 4.24% and 2.56%
  Population Mitochondria Different-Phenotype (%): 3.39% and 8.97%
  Population Mitotic Cells (%): 96.43% and 60%
  Population Normal (%): 100%
  Population Tubulin-Different-Phenotype (%): 10.17% and 21.15%
  Total Cell Count: 166 and 183
[2]; [7]
  Population Apoptotic (%): 13.04% and 31.25%
  Population Healthy Nuclei (%): 67.26% and 79.55%
  Population Hoechst High Intensity Objects (%): 0%
  Population Membrane Permeable-Phenotype (%): 9.87% and 0.95%
  Population Mitochondria Different-Phenotype (%): 7.24% and 10.95%
  Population Mitotic Cells (%): 86.96% and 68.75%
  Population Normal (%): 100%
  Population Pyknosed Nuclei (%): 20.35% and 18.18%
  Population Tubulin-Different-Phenotype (%): 45.39% and 44.29%
  Total Cell Count: 226 and 264
[2]; [8]
  Population Apoptotic (%): 40% and 22.22%
  Population Fragmented Nuclei (%): 11.92% and 7.69%
  Population Healthy Nuclei (%): 82.9% and 87.69%
  Population Hoechst High Intensity Objects (%): 0%
  Population Membrane Permeable-Phenotype (%): 0.62% and 0.58%
  Population Mitochondria Different-Phenotype (%): 11.25% and 3.51%
  Population Mitotic Cells (%): 60% and 77.78%
  Population Normal (%): 100%
  Population Pyknosed Nuclei (%): 5.18% and 4.62%
  Total Cell Count: 193 and 195
[2]; [9]
  Population Apoptotic (%): 30.77% and 42.86%
  Population Fragmented Nuclei (%): 9.35% and 4.71%
  Population Healthy Nuclei (%): 85.37% and 89.8%
  Population Hoechst High Intensity Objects (%): 0%
  Population Membrane Permeable-Phenotype (%): 1.9% and 3.49%
  Population Mitochondria Different-Phenotype (%): 13.33% and 6.11%
  Population Mitotic Cells (%): 69.23% and 57.14%
  Population Normal (%): 100%
  Population Pyknosed Nuclei (%): 5.28% and 5.49%
  Population Tubulin-Different-Phenotype (%): 14.76% and 36.24%
  Total Cell Count: 246 and 255
[3]; [4]
  Population Apoptotic (%): 7.87% and 11.11%
  Population Fragmented Nuclei (%): 1.79% and 6.3%
  Population Hoechst High Intensity Objects (%): 0%
  Population Membrane Permeable-Phenotype (%): 0% and 5%
  Population Mitochondria Different-Phenotype (%): 33.99% and 35%
  Population Mitotic Cells (%): 92.13% and 88.89%
  Population Normal (%): 100%
  Population Pyknosed Nuclei (%): 37.8% and 77.95%
  Total Cell Count: 336 and 127
[3]; [5]
  Population Apoptotic (%): 10.45% and 10.49%
  Population Fragmented Nuclei (%): 2.33% and 0.57%
  Population Hoechst High Intensity Objects (%): 0.33% and 0%
  Population Membrane Permeable-Phenotype (%): 0%
  Population Mitochondria Different-Phenotype (%): 33.96% and 33.33%
  Population Mitotic Cells (%): 89.55% and 89.51%
  Population Normal (%): 99.67% and 100%
  Population Pyknosed Nuclei (%): 44.67% and 82.18%
  Total Cell Count: 301 and 174
[3]; [6]
  Population Apoptotic (%): 11.32% and 14.85%
  Population Fragmented Nuclei (%): 0.96% and 6.08%
  Population Hoechst High Intensity Objects (%): 0.19% and 0%
  Population Membrane Permeable-Phenotype (%): 0.49% and 2.63%
  Population Mitochondria Different-Phenotype (%): 14.43% and 13.16%
  Population Mitotic Cells (%): 88.68% and 85.15%
  Population Normal (%): 99.81% and 100%
  Population Tubulin-Different-Phenotype (%): 9.78% and 7.89%
[3]; [7]
  Population Apoptotic (%): 19.64% and 15.94%
  Population Fragmented Nuclei (%): 2.8% and 0.54%
  Population Healthy Nuclei (%): 71.1% and 24.46%
  Population Hoechst High Intensity Objects (%): 0.23% and 0%
  Population Membrane Permeable-Phenotype (%): 1.31% and 0%
  Population Mitochondria Different-Phenotype (%): 27.87% and 13.33%
  Population Mitotic Cells (%): 80.36% and 84.06%
  Population Normal (%): 99.77% and 100%
  Population Pyknosed Nuclei (%): 26.11% and 75%
  Total Cell Count: 430 and 184
[3]; [8]
  Population Apoptotic (%): 7.89% and 12.96%
  Population Fragmented Nuclei (%): 3.42% and 3.98%
  Population Healthy Nuclei (%): 87.9% and 72.12%
  Population Hoechst High Intensity Objects (%): 0% and 1.74%
  Population Membrane Permeable-Phenotype (%): 5.37% and 2.45%
  Population Mitochondria Different-Phenotype (%): 12.03% and 23.31%
  Population Mitotic Cells (%): 92.11% and 87.04%
  Population Normal (%): 100% and 98.26%
  Population Pyknosed Nuclei (%): 8.68% and 23.89%
[3]; [9]
  Population Apoptotic (%): 9.93% and 27.4%
  Population Fragmented Nuclei (%): 4.13% and 2.25%
  Population Healthy Nuclei (%): 81.99% and 70.41%
  Population Hoechst High Intensity Objects (%): 0%
  Population Membrane Permeable-Phenotype (%): 8.52% and 2.66%
  Population Mitochondria Different-Phenotype (%): 24.73% and 43.09%
  Population Mitotic Cells (%): 90.07% and 72.6%
  Population Normal (%): 100%
  Population Pyknosed Nuclei (%): 13.88% and 27.34%
